Measurements from different studies.
FGFR3: Fibroblast growth factor receptor 3 (FGFR3, Homo sapiens, UniProt P22607)
FGFR3 G697C: Fibroblast growth factor receptor 3 (FGFR3, Homo sapiens, UniProt P22607, G697C)
FGFR3 K650E: Fibroblast growth factor receptor 3 (FGFR3, Homo sapiens, UniProt P22607, K650E)

| Structure (SMILES) | target | assay | setting | measurement | value |
| --- | --- | --- | --- | --- | --- |
| Nc1nc(Nc2ccc(S(N)(=O)=O)cc2)nn1C(=O)c1c(F)cccc1F | FGFR3 | cell-free assay | 0.5 µM | remaining signal | 46.4% |
| Cc1ccc(C(=O)NCc2ccsc2)cc1C#Cc1cn(C(C)C)c2ncnc(N)c12 | FGFR3 | enzyme activity, inhibitor | 1 µM | activity vs control | 33% |
| CC(C)CC(=O)N1CCc2nc(-c3ccc(Br)cc3)nc(N(C)Cc3ccccc3)c2C1 | FGFR3 | cell-free assay, competition with immobilised ligand | 0.1 µM | remaining binding | 100% |
| COc1cc(Cl)c(C(=O)N[C@@H](CN[C@H]2CC[C@@H](N)CC2)Cc2ccc(C#N)cc2)cc1-c1ccc(CN[C@H](C)c2ccc(C)cc2)o1 | FGFR3 | enzyme activity, inhibitor | 1 µM | remaining activity | 85% |
| Cc1cc(C)c(-n2ccn3nc(-c4cccnc4)cc23)cc1NC(=O)c1cc(C#N)cc(S(F)(F)(F)(F)F)c1 | FGFR3 | cell-free assay, competition with immobilised ligand | 0.1 µM | remaining binding | 95.6% |
| Cc1ccc(Nc2nccc(N(C)c3ccc4c(C)n(C)nc4c3)n2)cc1S(N)(=O)=O | FGFR3 | enzyme activity, inhibitor | 0.3 µM | inhibition | 66% |
| O=C1Nc2ccc(Cl)cc2C1=Cc1cc(Cl)c(O)c(Cl)c1 | FGFR3 | cell-free assay | 0.5 µM | remaining signal | 94% |
| Cc1cnn2ncc(-c3ccnc(N(C)C)n3)c2c1 | FGFR3 G697C | binding | 1 µM | remaining binding | 82% |
| CNCc1ccc(-c2cc(-c3nc(-c4ccc(S(=O)(=O)C(C)C)cc4)cnc3N)on2)cc1 | FGFR3 | enzyme activity, inhibitor | 0.4 µM | inhibition | 0% |
| CCOCCn1cc(C(=O)Nc2ccc(-n3nc(-c4cccnc4)cc3C(F)(F)F)cn2)ccc1=O | FGFR3 | cell-free assay, competition with immobilised ligand | 1 µM | remaining binding | 84% |
| O=C(Nc1cnn(-c2csc(C(=O)NC3COC3)c2)c1)Nc1c(F)cccc1Cl | FGFR3 | enzyme activity, inhibitor | 5 µM | remaining activity | 92% |
| Cc1cnc(NC2CCOCC2)nc1-n1cnc(C(=O)NC(CN)c2cc(F)cc(Cl)c2)c1 (centres unmarked) | FGFR3 | enzyme activity, inhibitor, radiometric | 1 µM | remaining activity | 100% |
| COc1cc2ncnc(Nc3ccc(Oc4ccccc4)cc3C)c2cc1OC | FGFR3 K650E | enzyme activity, inhibitor | 1 µM | inhibition | 0% |
| CNC(=O)Nc1ccc2c(c1)[C@@]1(CC2)OC(=O)N(CC(=O)N(Cc2ccc(F)cc2)[C@@H](C)C(F)(F)F)C1=O | FGFR3 | cell-free assay, competition with immobilised ligand | 1 µM | remaining binding | 92% |
| CC(C)(O)[C@H]1CC[C@H](Nc2ccc3ncc(-c4cccc(C(F)(F)F)c4)n3n2)CC1 | FGFR3 | enzyme activity, inhibitor | 1 µM | remaining activity | 102% |
| Cc1ccc(NC(=O)c2ccc(C)c(C(F)(F)F)c2)cc1C#Cc1nn(C2CCC(O)CC2)c2ncnc(N)c12 (centres unmarked) | FGFR3 | cell-free assay | 10 µM | remaining signal | 3% |
| CCN(CC)CCNC(=O)c1c(C)[nH]c(/C=C2\C(=O)Nc3ccc(F)cc32)c1C | FGFR3 | enzyme activity, inhibitor | 0.3 µM | inhibition | 61% |
| CC(C)(C)c1nc(-c2cccc(NS(=O)(=O)c3c(F)cccc3F)c2F)c(-c2ccnc(N)n2)s1 | FGFR3 | enzyme activity, inhibitor, radiometric | 1 µM | remaining activity | 118% |

| Structure (SMILES) | target | assay | setting | measurement | value |
| --- | --- | --- | --- | --- | --- |
| N#CCCc1ccc2c(c1)-c1[nH]c3ccc([N+](=O)[O-])cc3c1CC(=O)N2 | FGFR3 | cell-free assay | 0.5 µM | remaining signal | 90.3% |
| Cc1ccc(C(=O)Nc2ccc(CN3CCN(C)CC3)c(C(F)(F)F)c2)cc1C#Cc1cnc2cccnn12 | FGFR3 | cell-free assay | 23.5 nM | remaining signal | 62% |
| CN(CCCC(F)(F)F)c1nccc(-c2cnn3ncccc23)n1 | FGFR3 G697C | binding | 1 µM | remaining binding | 86% |
| CCc1ccccc1C(=O)Nc1n[nH]c2c(C)c(F)c(C3C(C#N)=C(C)N(C)C(C)=C3C#N)cc12 | FGFR3 | cell-free assay, competition with immobilised ligand | 1 µM | remaining binding | 93% |
| O=C(CSc1nc2nccnc2c(=O)n1CCc1ccccc1)Nc1nccs1 | FGFR3 | enzyme activity, inhibitor | 10 µM | inhibition | 8% |
| CN(C)c1nccc(-c2cnc3ncccn23)n1 | FGFR3 | binding | 1 µM | remaining binding | 100% |
| COc1cc2ncnc(Nc3ccc(Oc4ccccc4)c(C)c3C)c2cc1OC | FGFR3 K650E | enzyme activity, inhibitor | 1 µM | inhibition | 3% |
| CCCOc1ccc(OC)c(F)c1C(=O)c1ccc(C(=O)N[C@@H]2CNC[C@H]2NC(=O)c2ccc3[nH]ncc3c2)cc1 | FGFR3 | enzyme activity, inhibitor | 10 µM | remaining activity | 47% |
| N[C@H]1CCN(c2nccc(-c3cnn4ncccc34)n2)C1 | FGFR3 | binding | 1 µM | remaining binding | 84% |
| CSc1nc(C)c(-c2ccnc(Nc3ccc(N4CCOCC4)cc3)c2)[nH]1 | FGFR3 | cell-free assay, inhibitor | 10 µM | inhibition | 70.4% |
| Nc1ncnc2occ(-c3ccc(NC(=O)Nc4cc(C(F)(F)F)ccc4F)cc3)c12 | FGFR3 G697C | cell-free assay | 20 µM | remaining signal | 1.1% |
| CCCCN(CCCC)C(=O)CN1C[C@H](c2cc(OC)c3c(c2)OCO3)[C@@H](C(=O)O)[C@@H]1CC(C)(C)CCC | FGFR3 | cell-free assay, competition with immobilised ligand | 1 µM | remaining binding | 100% |
| CCCS(=O)(=O)Nc1ccc(F)c(C(=O)c2c[nH]c3ncc(-c4ccc(Cl)cc4)cc23)c1F | FGFR3 | enzyme activity, inhibitor | 1 µM | inhibition | < 10% |
| Cc1c(NC(=O)c2cc(C(N)=O)nc3cc(F)ccc23)c(C(F)(F)F)nn1Cc1ccc(C(C)(C)C)cc1 | FGFR3 | cell-free assay, competition with immobilised ligand | 1 µM | remaining binding | 92% |
| C[C@H]1CCN(c2nccc(-c3cnn4ncccc34)n2)C1 | FGFR3 G697C | binding | 1 µM | remaining binding | 83% |
| COc1cc(-c2cn(C3CCc4c(F)cccc4N(CC(F)(F)F)C3=O)nn2)ccc1-n1cnc(C)c1 (centres unmarked) | FGFR3 | cell-free assay, competition with immobilised ligand | 1 µM | remaining binding | 100% |
| CC/C(=N\NC(=O)NCc1cccc(O)c1)c1ccc(O)c(C)c1O | Fibroblast growth factor receptor 3 (FGFR3, Homo sapiens, UniProt P22607, K650M) | enzyme activity, inhibitor | 0.1 µM | inhibition | 4.2% |
